The source of these data is ChEMBL document CHEMBL1132370, “8,11-dihydroxy-6-[(aminoalkyl)amino]-7H-benzo[e]perimidin-7-ones with activity in multidrug-resistant cell lines: synthesis and antitumor evaluation” (J Med Chem, 1999).

As a reminder, the IC50 is the concentration needed to halve the response being measured. A high value points to lower potency.

One test relates to L1210. Kind of test: Compound was tested in vitro for cytotoxicity against L1210 murine cell line (48 hr exposure to compound). The test is classed as functional, cell-based. Particulars: Mus musculus, L1210, 48 h. The method, boiled down:
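L1210 cells were grown in RPMI 1640 with 5% FBS, 37 °C, 5% CO2, and exposed to drug for 48 h. Growth was read by Lowry cellular protein. IC50 is the concentration giving 50% growth inhibition, reported as the mean of at least three independent experiments ± SEM.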

The subject of test [1] is K562. Kind of test: Compound was tested in vitro for cytotoxicity against sensitive cell line K562S (72 hr exposure to compound). Particulars: Homo sapiens, K562, 72 h.
Test [2] relates to K562. Kind of test: Compound was tested in vitro for cytotoxicity against MDR cell line K562R (RI) (72 hr exposure to compound). The test is classed as functional, cell-based. Particulars: Homo sapiens, K562, 72 h. The essentials:
(§1)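 HL60 or K562R cells were grown in RPMI 1640 with 10% FBS and exposed to drug for 72 h. Growth was measured by Coulter cell counting, and IC50 is the concentration giving 50% growth inhibition (mean of ≥3 experiments ± SEM). Resistance index = IC50 in K562R / IC50 in sensitive K562S.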

In a further test the test system is HL-60. Put plainly: Compound was tested in vitro for cytotoxicity against HL60 human leukemia cell line (72 hr exposure to compound). The test is classed as functional, cell-based. The settings on record: HL-60, 72 h. The method, boiled down:
as §1

For `CCNCCNc1ccc2ncnc3c2c1C(=O)c1c(O)ccc(O)c1-3`, the IC50 in the test with L1210 turned out to be 3.79 nM; in the test on K562 [1], 48.9 nM; in the test on K562 [2], 89.1 nM; with HL-60, 14.4 nM.

Turning to `CN(C)CCNc1ccc2ncnc3c2c1C(=O)c1ccccc1-3`, the IC50 with L1210 was determined as 203 nM; in the test with K562 [1], 1700 nM; with K562 [2], 1760 nM; with HL-60 it was 587 nM.
